These results are taken from ChEMBL document CHEMBL2163301, “Substrates for efficient fluorometric screening employing the NAD-dependent sirtuin 5 lysine deacylase (KDAC) enzyme” (J Med Chem, 2012).

For test [1], the target named is NAD-dependent protein deacylase sirtuin-6 (Homo sapiens) (UniProt Q8N6T7). The test can be described thus: Activity of human SIRT6 assessed as deacylation of compound at 50 uM after 1 hr by trypsin developer-based fluorescence assay. The procedure, abridged: (§1)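 Recombinant sirtuin at 1 μg per 50 μL reaction, with SIRT1-GST fusion as the SIRT1 source. Fluorogenic substrate and NAD incubated in Tris-Cl buffer pH 8.0 with BSA (1 mg/mL) for 1 h at 37 °C. Developer with nicotinamide (2 mM) and trypsin (0.4 mg/mL) added, 15–30 min at room temperature. Fluorescence read at ex 360/em 460 nm and normalized to no-enzyme wells. At least two experiments in duplicate.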
Sequence of NAD-dependent protein deacylase sirtuin-6 (Homo sapiens) (Q8N6T7 whole entry, the tested form may be a part): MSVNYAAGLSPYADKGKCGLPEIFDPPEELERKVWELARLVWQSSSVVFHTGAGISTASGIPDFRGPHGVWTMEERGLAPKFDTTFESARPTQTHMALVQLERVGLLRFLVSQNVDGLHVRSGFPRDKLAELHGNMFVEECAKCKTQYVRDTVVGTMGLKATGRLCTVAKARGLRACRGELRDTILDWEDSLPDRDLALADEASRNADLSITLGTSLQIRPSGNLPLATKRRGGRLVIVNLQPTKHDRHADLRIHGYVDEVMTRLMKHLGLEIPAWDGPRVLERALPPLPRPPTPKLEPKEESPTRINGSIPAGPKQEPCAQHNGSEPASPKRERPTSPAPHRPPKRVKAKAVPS

The target of test [2] is T1, NAD-dependent protein deacetylase sirtuin-1 (Homo sapiens) (UniProt Q96EB6).
T1 sequence (whole entry): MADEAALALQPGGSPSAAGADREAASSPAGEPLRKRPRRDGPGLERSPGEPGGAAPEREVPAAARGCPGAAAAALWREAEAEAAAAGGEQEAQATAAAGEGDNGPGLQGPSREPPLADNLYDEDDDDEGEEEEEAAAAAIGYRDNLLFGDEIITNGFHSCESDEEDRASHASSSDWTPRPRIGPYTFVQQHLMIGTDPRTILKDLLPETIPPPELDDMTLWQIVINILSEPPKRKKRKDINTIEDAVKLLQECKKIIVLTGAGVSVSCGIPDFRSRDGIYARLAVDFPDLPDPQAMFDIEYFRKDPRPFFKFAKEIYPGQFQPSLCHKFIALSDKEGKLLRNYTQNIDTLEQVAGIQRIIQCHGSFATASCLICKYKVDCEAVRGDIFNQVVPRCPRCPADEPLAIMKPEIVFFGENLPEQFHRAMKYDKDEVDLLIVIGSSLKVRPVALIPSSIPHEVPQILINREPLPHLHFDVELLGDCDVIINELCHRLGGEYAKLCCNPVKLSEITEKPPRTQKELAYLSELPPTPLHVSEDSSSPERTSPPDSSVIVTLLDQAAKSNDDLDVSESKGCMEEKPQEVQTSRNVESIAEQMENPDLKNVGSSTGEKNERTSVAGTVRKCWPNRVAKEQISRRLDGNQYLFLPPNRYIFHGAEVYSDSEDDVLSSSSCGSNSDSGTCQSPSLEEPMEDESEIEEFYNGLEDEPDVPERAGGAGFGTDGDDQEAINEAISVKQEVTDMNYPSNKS
The test can be described thus: Activity of human truncated SIRT1-GST fusion protein at 50 uM after 1 hr by trypsin developer-based fluorescence assay. The gist of the method: (§2)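 Acetylated substrates were each treated with commercial full-length His-tagged SIRT1 or truncated SIRT1-GST fusion, with NAD, in Tris-Cl pH 8.0 buffer containing BSA. End point: 1 h at 37 °C, then nicotinamide (2 mM)/trypsin (0.4 mg/mL) developer for 15–30 min at room temperature. Fluorescence read at ex 360/em 460 nm against no-enzyme control wells.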

Test [3] has as its target NAD-dependent protein deacylase sirtuin-5, mitochondrial (Homo sapiens) (UniProt Q9NXA8). The test can be described thus: Activity of human SIRT5 assessed as deacylation of compound at 50 uM after 1 hr by trypsin developer-based fluorescence assay. The gist of the method: as §1
Test [4] concerns the target T2, NAD-dependent protein lipoamidase sirtuin-4, mitochondrial (Homo sapiens) (UniProt Q9Y6E7).
T2 sequence (whole entry): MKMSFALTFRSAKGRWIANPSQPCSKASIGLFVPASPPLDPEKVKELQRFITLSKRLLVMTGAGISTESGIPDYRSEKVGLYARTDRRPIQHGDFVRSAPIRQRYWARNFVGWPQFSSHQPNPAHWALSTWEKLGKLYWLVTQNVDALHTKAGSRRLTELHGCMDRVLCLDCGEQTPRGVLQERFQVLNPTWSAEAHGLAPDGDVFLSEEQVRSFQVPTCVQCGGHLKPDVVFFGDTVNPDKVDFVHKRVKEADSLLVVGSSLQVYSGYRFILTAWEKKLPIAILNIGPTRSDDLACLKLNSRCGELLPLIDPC
As to the kind of experiment: Activity of recombinant human SIRT4 assessed as deacylation of compound at 50 uM after 1 hr by trypsin developer-based fluorescence assay. The procedure, abridged: as §1

The target of test [5] is T1, NAD-dependent protein deacetylase sirtuin-1 (Homo sapiens). As to the kind of experiment: Activity of human full length SIRT1 enzyme at 50 uM after 1 hr by trypsin developer-based fluorescence assay. The procedure, abridged: as §2
The target is the same in test [6]. As to the kind of experiment: Activity of human SIRT1 assessed as deacylation of compound at 50 uM after 1 hr by trypsin developer-based fluorescence assay. The gist of the method:
as §1

Test [7] addresses T3, NAD-dependent protein deacetylase sirtuin-3, mitochondrial (Homo sapiens) (UniProt Q9NTG7).
T3 sequence (whole entry): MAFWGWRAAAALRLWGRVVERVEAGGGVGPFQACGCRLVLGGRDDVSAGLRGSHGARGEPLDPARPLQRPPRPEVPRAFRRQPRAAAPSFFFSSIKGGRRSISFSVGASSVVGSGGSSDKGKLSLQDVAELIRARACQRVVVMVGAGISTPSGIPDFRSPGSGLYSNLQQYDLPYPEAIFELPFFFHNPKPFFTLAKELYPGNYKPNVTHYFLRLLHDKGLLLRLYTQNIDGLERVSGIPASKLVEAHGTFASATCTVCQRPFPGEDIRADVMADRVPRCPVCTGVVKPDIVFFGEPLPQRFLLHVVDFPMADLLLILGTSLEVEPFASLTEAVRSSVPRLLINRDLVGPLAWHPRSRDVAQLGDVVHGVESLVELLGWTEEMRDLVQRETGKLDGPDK
The test can be described thus: Activity of human SIRT3 assessed as deacylation of compound at 50 uM after 1 hr by trypsin developer-based fluorescence assay. The gist of the method: as §1

In test [8] the target is T4, NAD-dependent protein deacetylase sirtuin-7 (Homo sapiens) (UniProt Q9NRC8).
T4 sequence (whole entry): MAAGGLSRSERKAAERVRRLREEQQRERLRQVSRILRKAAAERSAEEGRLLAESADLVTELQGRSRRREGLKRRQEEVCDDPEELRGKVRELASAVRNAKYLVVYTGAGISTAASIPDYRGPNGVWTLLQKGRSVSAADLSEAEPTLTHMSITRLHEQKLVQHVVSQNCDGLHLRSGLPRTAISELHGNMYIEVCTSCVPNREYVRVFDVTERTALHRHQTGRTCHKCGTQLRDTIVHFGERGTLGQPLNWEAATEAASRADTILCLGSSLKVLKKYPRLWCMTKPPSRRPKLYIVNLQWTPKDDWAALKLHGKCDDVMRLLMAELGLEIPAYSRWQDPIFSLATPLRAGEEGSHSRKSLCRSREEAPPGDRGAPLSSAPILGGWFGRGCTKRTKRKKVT
The test can be described thus: Activity of recombinant human SIRT7 assessed as deacylation of compound at 50 uM after 1 hr by trypsin developer-based fluorescence assay. The gist of the method:
as §1

Test [9] concerns the target T5, NAD-dependent protein deacetylase sirtuin-2 (Homo sapiens) (UniProt Q8IXJ6).
T5 sequence (whole entry): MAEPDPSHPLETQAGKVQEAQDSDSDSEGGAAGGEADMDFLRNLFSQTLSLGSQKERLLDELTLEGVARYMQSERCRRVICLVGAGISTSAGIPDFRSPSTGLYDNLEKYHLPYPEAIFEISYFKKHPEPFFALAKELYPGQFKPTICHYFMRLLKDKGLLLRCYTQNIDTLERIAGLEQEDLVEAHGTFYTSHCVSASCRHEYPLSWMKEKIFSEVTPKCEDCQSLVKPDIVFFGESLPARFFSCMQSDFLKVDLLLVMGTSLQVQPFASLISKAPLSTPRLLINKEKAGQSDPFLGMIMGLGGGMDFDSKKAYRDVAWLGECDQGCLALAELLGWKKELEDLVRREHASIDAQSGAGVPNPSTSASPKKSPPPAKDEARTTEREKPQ
As to the kind of experiment: Activity of human SIRT2 assessed as deacylation of compound at 50 uM after 1 hr by trypsin developer-based fluorescence assay. The gist of the method:
as §1

Test [10] has as its target NAD-dependent protein deacylase sirtuin-5, mitochondrial (Homo sapiens) (UniProt Q9NXA8). The test can be described thus: Activity of human SIRT5 assessed as decrotonylation of compound at 50 uM after 1 hr by trypsin developer-based fluorescence assay. The procedure, abridged: as §1
The target in test [11] is T1, NAD-dependent protein deacetylase sirtuin-1 (Homo sapiens). The test can be described thus: Activity of human SIRT1 assessed as decrotonylation of compound at 50 uM after 1 hr by trypsin developer-based fluorescence assay. The procedure, abridged:
as §1

In test [12] the target is T3, NAD-dependent protein deacetylase sirtuin-3, mitochondrial (Homo sapiens). As to the kind of experiment: Activity of human SIRT3 assessed as decrotonylation of compound at 50 uM after 1 hr by trypsin developer-based fluorescence assay. The gist of the method:
as §1

In test [13] the target is NAD-dependent protein deacylase sirtuin-6 (Homo sapiens) (UniProt Q8N6T7). As to the kind of experiment: Activity of human SIRT6 assessed as decrotonylation of compound at 50 uM after 1 hr by trypsin developer-based fluorescence assay. The procedure, abridged:
as §1

The target of test [14] is T5, NAD-dependent protein deacetylase sirtuin-2 (Homo sapiens). The test can be described thus: Activity of human SIRT2 assessed as decrotonylation of compound at 50 uM after 1 hr by trypsin developer-based fluorescence assay. The procedure, abridged:
as §1

Where a name gives a salt, the structure may show the parent alone. Calls of active or inactive are those of the source. No cut-off for these calls is given here. *1 amine or outer side, *2 acyl side, *3 side chain or, on linkers, in order; H or OH if unused. Where a SMILES comes first, the peptide text is derived from it. The star is where a group is joined. AMC = Cc1cc(=O)oc2cc(N*)ccc12; Suc = O=C(CCC(=O)[*:2])[*:1]; Tfa = O=C(C(F)(F)F)*

Sequence of NAD-dependent protein deacylase sirtuin-5, mitochondrial (Homo sapiens) (Q9NXA8 37-310 limits assumed): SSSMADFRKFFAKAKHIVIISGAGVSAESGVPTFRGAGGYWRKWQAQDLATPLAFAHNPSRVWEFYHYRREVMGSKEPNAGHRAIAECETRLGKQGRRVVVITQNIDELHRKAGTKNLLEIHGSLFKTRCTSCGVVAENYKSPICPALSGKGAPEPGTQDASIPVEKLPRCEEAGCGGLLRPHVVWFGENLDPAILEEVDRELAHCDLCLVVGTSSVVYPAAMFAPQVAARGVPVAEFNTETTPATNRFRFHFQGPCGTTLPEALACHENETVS

As to `CC(=O)NCCCC[C@H](NC(=O)CNC(=O)[C@H](CC(C)C)NC(C)=O)C(=O)Nc1ccc2c(C)cc(=O)oc2c1` (Ac-Leu-Gly-Lys(Ac)-{AMC}), the outcome in [1], in test [2], in test [3], in test [4], in test [5] and in [8] was inactive. Also, the result in test [6], in [7] and in [9] was Active.
On to `CC(=O)NCCCC[C@H](NC(=O)[C@H](CCCCN)NC(=O)[C@@H]1CCCN1C(=O)[C@H](CCC(N)=O)NC(C)=O)C(=O)Nc1ccc2c(C)cc(=O)oc2c1` (Ac-QPKK(Ac)-{AMC}), for which the outcome in [1], in [2], in test [3], in test [4], in [5] and in test [8] was inactive. The result in test [6], in [7] and in test [9] was Active.
Consider `C/C=C/C(=O)NCCCC[C@H](NC(=O)CNC(=O)[C@H](CC(C)C)NC(C)=O)C(=O)Nc1ccc2c(C)cc(=O)oc2c1`, for which the outcome in [10], in [11], in [12], in test [13] and in test [14] was inactive.
For `CC(=O)NCCCC[C@H](NC(=O)[C@H](CCCCN)NC(=O)[C@H](Cc1cnc[nH]1)NC(=O)[C@H](CCCNC(=N)N)NC(C)=O)C(=O)Nc1ccc2c(C)cc(=O)oc2c1` (Ac-RHKK(Ac)-{AMC}), the outcome in test [1], in [2], in [3], in test [4], in test [5] and in test [8] was inactive. Moreover, the result in test [6], in [7] and in test [9] was Active.
As to `CC(=O)N[C@@H](CC(C)C)C(=O)NCC(=O)N[C@@H](CCCCNC(=O)C(F)(F)F)C(=O)Nc1ccc2c(C)cc(=O)oc2c1` (Ac-Leu-Gly-Lys(Tfa)-{AMC}), the outcome in [10], in test [12], in test [13] and in test [14] was inactive. Also, the outcome in [11] was Active.
Regarding `CC(=O)N[C@@H](CC(C)C)C(=O)NCC(=O)N[C@@H](CCCCNC(=O)CCC(=O)O)C(=O)Nc1ccc2c(C)cc(=O)oc2c1` (Ac-Leu-Gly-Lys(Suc)-{AMC}), the outcome in test [1], in test [4] and in [8] was inactive. The result in test [3] was Active.
In the case of `CC(=O)NCCCC[C@H](NC(=O)[C@H](CCCNC(=N)N)NC(=O)[C@H](C)NC(=O)[C@@H](NC(C)=O)[C@H](C)O)C(=O)Nc1ccc2c(C)cc(=O)oc2c1`, the outcome in test [1], in test [3], in [4] and in test [8] was inactive. Besides, the result in test [2], in [5], in test [6], in [7] and in test [9] was Active.
With `CC(=O)NCCCC[C@H](NC(=O)[C@H](CCCCNC(C)=O)NC(=O)[C@H](Cc1cnc[nH]1)NC(=O)[C@H](CCCNC(=N)N)NC(C)=O)C(=O)Nc1ccc2c(C)cc(=O)oc2c1` (Ac-RHK(Ac)K(Ac)-{AMC}), the outcome in test [1], in test [2], in test [3], in test [4], in [5] and in test [8] was inactive. Further, the result in test [6], in test [7] and in test [9] was Active.
For the compound `CC(=O)NCCCC[C@H](NC(C)=O)C(=O)Nc1ccc2c(C)cc(=O)oc2c1`, the result in test [1], in [2], in [3], in [4], in [5] and in [8] was inactive. Also, the result in test [6], in [7] and in test [9] was Active.
